Measured values: ChEMBL document CHEMBL1140082, “Design, synthesis, and biological evaluation of potent c-Met inhibitors” (J Med Chem, 2008)

Tests used:
[1] = molecular target: Hepatocyte growth factor receptor (Homo sapiens, UniProt P08581); assay: Inhibition of cMet by HTRF assay
[2] = Inhibition of IGFR
[3] = molecular target: Vascular endothelial growth factor receptor 2 (Homo sapiens, UniProt P35968); assay: Inhibition of phosphorylated KDR by HTRF assay
Outline: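 HTRF assay against KDR kinase with 10-point serial dilution. ATP at two-thirds of the experimentally determined Km (Eadie-Hofstee and Lineweaver-Burke). Ki derived from the IC50.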

[4] = molecular target: Hepatocyte growth factor receptor c-Met (Mus musculus) (UniProt P16056); assay: Inhibition of human recombinant HGF-mediated cMet phosphorylation in mouse CT26 cells
[5] = Selectivity of cMet over KDR
[6] = Selectivity of cMet over RON
[7] = molecular target: Mitogen-activated protein kinase 9 (Homo sapiens, UniProt P45984); assay: Inhibition of JNK2
[8] = molecular target: RAC-alpha serine/threonine-protein kinase (Homo sapiens, UniProt P31749); assay: Inhibition of PKBalpha
[9] = Selectivity of cMet over FGFRK
[10] = Selectivity of cMet over MSK1
[11] = Selectivity of cMet over cFMS kinase
[12] = Selectivity of cMet over PIM1
[13] = Bioavailability in iv dosed rat; assay type: ADME, organism-based; conditions: in vivo
[14] = Selectivity of cMet over JNK2
[15] = molecular target: Serine/threonine-protein kinase pim-2 (Homo sapiens, UniProt Q9P1W9); assay: Inhibition of PIM2 kinase
[16] = Selectivity of cMet over ZAP70
[17] = molecular target: Mitogen-activated protein kinase 3 (Homo sapiens, UniProt P27361); assay: Inhibition of ERK1
[18] = molecular target: Ribosomal protein S6 kinase alpha-5 (Homo sapiens, UniProt O75582); assay: Inhibition of MSK1
[19] = Inhibition of FGFRK
[20] = Selectivity of cMet over FGFRK2
[21] = molecular target: Serine/threonine-protein kinase pim-1 (Homo sapiens, UniProt P11309); assay: Inhibition of PIM1 kinase
[22] = Selectivity of cMet over JAK2
[23] = Selectivity of cMet over Aurora2
[24] = Selectivity of cMet over PIM2
[25] = molecular target: Tyrosine-protein kinase BTK (Homo sapiens, UniProt Q06187); assay: Inhibition of BTK
[26] = Selectivity of cMet over Tie2 kinase
[27] = Clearance in iv dosed rat; assay type: ADME, organism-based; conditions: in vivo
[28] = molecular target: Macrophage-stimulating protein receptor (Homo sapiens, UniProt Q04912); assay: Inhibition of phosphorylated RON
[29] = Selectivity of cMet over Flt1
[30] = Selectivity of cMet over EGFR
[31] = Selectivity of cMet over BTK
[32] = Selectivity of cMet over CDK5
[33] = molecular target: T1, Tyrosine-protein kinase JAK3 (Homo sapiens, UniProt P52333); assay: Inhibition of JAK3
T1 sequence (P52333 whole entry): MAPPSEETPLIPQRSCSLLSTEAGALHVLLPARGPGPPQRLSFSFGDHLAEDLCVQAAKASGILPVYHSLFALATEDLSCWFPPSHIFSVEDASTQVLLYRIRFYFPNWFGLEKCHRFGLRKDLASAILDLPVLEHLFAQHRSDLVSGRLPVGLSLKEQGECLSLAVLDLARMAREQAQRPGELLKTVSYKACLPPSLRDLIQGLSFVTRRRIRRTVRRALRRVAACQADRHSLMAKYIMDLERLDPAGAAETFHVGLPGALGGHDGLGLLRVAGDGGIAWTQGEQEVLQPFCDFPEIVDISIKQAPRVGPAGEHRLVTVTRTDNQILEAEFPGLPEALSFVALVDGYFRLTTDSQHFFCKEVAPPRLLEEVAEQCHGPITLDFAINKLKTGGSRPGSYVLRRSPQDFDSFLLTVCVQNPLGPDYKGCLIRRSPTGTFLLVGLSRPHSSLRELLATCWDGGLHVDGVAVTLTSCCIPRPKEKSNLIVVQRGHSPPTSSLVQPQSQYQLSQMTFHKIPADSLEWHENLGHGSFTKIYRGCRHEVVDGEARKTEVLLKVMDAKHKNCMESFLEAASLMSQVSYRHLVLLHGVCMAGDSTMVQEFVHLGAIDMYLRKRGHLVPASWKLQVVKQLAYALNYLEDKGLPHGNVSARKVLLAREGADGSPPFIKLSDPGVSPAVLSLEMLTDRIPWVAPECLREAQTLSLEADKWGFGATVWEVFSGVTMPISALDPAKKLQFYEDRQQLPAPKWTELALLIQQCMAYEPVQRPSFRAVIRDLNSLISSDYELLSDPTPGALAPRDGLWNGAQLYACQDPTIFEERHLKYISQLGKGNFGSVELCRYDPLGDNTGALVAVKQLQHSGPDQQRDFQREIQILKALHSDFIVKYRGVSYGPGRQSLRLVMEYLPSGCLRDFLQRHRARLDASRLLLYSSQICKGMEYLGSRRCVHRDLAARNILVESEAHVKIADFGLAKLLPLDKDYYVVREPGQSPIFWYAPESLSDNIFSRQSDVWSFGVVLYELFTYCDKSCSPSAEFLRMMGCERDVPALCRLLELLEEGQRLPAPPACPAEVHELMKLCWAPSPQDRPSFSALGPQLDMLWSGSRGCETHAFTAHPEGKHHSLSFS

Aurora kinase A = molecular target: T2, Aurora kinase A (Homo sapiens, UniProt O14965); assay: Inhibition of Aurora2
T2 sequence (O14965 whole entry): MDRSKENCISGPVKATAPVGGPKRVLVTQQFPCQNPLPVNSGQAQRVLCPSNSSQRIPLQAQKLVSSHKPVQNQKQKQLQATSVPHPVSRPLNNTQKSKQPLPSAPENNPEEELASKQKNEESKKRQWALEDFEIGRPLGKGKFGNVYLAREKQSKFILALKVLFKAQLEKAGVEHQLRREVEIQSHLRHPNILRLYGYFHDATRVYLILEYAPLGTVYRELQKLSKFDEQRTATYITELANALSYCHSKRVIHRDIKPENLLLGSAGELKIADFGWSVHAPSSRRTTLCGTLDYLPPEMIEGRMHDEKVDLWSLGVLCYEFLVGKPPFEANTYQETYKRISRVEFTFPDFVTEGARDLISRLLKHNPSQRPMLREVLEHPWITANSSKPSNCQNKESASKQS

Mus musculus = assay: Inhibition of human recombinant HGF-induced cMet phosphorylation in po or ip dosed BALB/c mouse liver after 2 hrs
[34] = Selectivity of cMet over Flt2
[35] = Selectivity of cMet over PKBalpha
[36] = Selectivity of cMet over ERK1
[37] = Half life in iv dosed rat; assay type: ADME, organism-based; conditions: in vivo
[38] = molecular target: Ribosomal protein S6 kinase beta-1 (Homo sapiens, UniProt P23443); assay: Inhibition of P70S6
[39] = molecular target: Cyclin-dependent kinase 5 (Homo sapiens, UniProt Q00535); assay: Inhibition of CDK5
[40] = Selectivity of cMet over JAK3
[41] = Selectivity of cMet over LCK
[42] = Selectivity of cMet over P70S6
[43] = Selectivity of cMet over P38
[44] = Inhibition of P38 kinase
[45] = Selectivity of cMet over PKAalpha
[46] = molecular target: Tyrosine-protein kinase Lck (Homo sapiens, UniProt P06239); assay: Inhibition of LCK
[47] = Volume of distribution in iv dosed rat; assay type: ADME, organism-based; conditions: in vivo
[48] = molecular target: cAMP-dependent protein kinase catalytic subunit alpha (Homo sapiens, UniProt P17612); assay: Inhibition of PKAalpha
Angiopoietin-1 receptor = Angiopoietin-1 receptor (Homo sapiens, UniProt Q02763); assay: Inhibition of Tie2 kinase
A-431 = assay: Cytotoxicity against human A431 cells; assay type: functional, cell-based
[49] = molecular target: Vascular endothelial growth factor receptor 3 (Homo sapiens, UniProt P35916); assay: Inhibition of Flt4 kinase
[50] = molecular target: Vascular endothelial growth factor receptor 1 (Homo sapiens, UniProt P17948); assay: Inhibition of Flt1 kinase
[51] = molecular target: Tyrosine-protein kinase ZAP-70 (Homo sapiens, UniProt P43403); assay: Inhibition of ZAP70
[52] = molecular target: Tyrosine-protein kinase JAK2 (Homo sapiens, UniProt O60674); assay: Inhibition of JAK2
[53] = molecular target: Fibroblast growth factor receptor 2 (Homo sapiens, UniProt P21802); assay: Inhibition of FGFRK2

## CCN1CCN(CCCOc2cc3nccc(Oc4ccc(-c5cnc(Cc6ccccc6)n(C)c5=O)cc4F)c3cc2OC)CC1
[1]
  Ki: 21 nM

## COc1cc2c(Oc3ccc(-c4cnc(Cc5ccc(F)cc5)n(C)c4=O)cc3F)ccnc2cc1OCCCN1CCOCC1
[2]
  Ki: 860 nM
[1]
  Ki: 17 nM
[3]
  Ki: > 3000 nM
[4]
  IC50: 196 nM

## COc1cc2nccc(Oc3ccc4cc(NC(=O)Cc5ccccc5)ccc4c3)c2cc1OC
[5]
  Selectivity ratio: 9
[1]
  Ki: 89 nM
[6]
  Selectivity ratio: 3

## COc1cc2nccc(Oc3ccc(-c4cnc(Nc5cccc(F)c5)n(C)c4=O)cc3F)c2cc1OC
[1]
  Ki: 38 nM

## COc1cc2c(Oc3ccc(-c4cnc(Nc5ccc(F)cc5)n(C)c4=O)nc3)ccnc2cc1OCCCN1CCOCC1
[7]
  IC50: 4700 nM
[8]
  IC50: > 100000 nM
[9]
  Selectivity ratio: > 100
[10]
  Selectivity ratio: > 100
[11]
  Selectivity ratio: < 10
[2]
  Ki: 51 nM
[12]
  Selectivity ratio: > 100
[13]
  bioavailability: 48%
[14]
  Selectivity ratio: > 100
[15]
  IC50: > 25000 nM
[16]
  Selectivity ratio: > 100
[17]
  IC50: > 100000 nM
[18]
  IC50: 52000 nM
[19]
  IC50: 1300 nM
[20]
  Selectivity ratio: > 100
[21]
  IC50: 7800 nM
[1]
  Ki: 3.4 nM
[22]
  Selectivity ratio: > 100
[23]
  Selectivity ratio: > 100
[24]
  Selectivity ratio: > 100
[25]
  IC50: 126 nM
[26]
  Selectivity ratio: > 100
[27]
  clearance: 9.33 mL/min/kg
[28]
  Ki: 1.3 nM
[29]
  Selectivity ratio: > 100
[30]
  Selectivity ratio: > 100
[31]
  Selectivity ratio: < 10
[32]
  Selectivity ratio: > 100
[33]
  IC50: > 25000 nM
Aurora kinase A
  IC50: 426 nM
Mus musculus
  ED90: 30 mg/kg
[34]
  Selectivity ratio: > 100
[35]
  Selectivity ratio: > 100
[36]
  Selectivity ratio: > 100
[37]
  half-life: 2.4 h
[38]
  IC50: 65000 nM
[39]
  IC50: > 100000 nM
[3]
  Ki: 83 nM
[40]
  Selectivity ratio: > 100
[4]
  IC50: 59 nM
[41]
  Selectivity ratio: < 10
[42]
  Selectivity ratio: > 100
[43]
  Selectivity ratio: > 100
[44]
  IC50: > 100000 nM
[45]
  Selectivity ratio: > 100
[46]
  IC50: 33 nM
[47]
  Vd: 3.4 L/kg
[48]
  IC50: > 25000 nM
Angiopoietin-1 receptor
  IC50: 221 nM

## COc1cc2c(Oc3ccc(-c4cnc(Cc5ccccc5)n(C)c4=O)cc3F)ccnc2cc1OCCCN1CCN(C)CC1
[1]
  Ki: 9.2 nM

## COc1cc2nccc(Oc3ccc(-c4cnc(C(N)c5ccccc5)n(C)c4=O)cc3F)c2cc1OC (stereo not given)
[1]
  Ki: 72 nM

## COc1cc2nccc(Oc3ccc(-c4cnc(Nc5ccc(F)cc5)n(C)c4=O)cc3F)c2cc1OC
[2]
  Ki: 70 nM
[3]
  Ki: 382 nM

## COc1cc2nccc(Oc3ccc(-c4cnc(Cc5ccccc5)n(C)c4=O)cc3F)c2cc1OC
[2]
  Ki: 1030 nM
[3]
  Ki: > 1300 nM

## COc1cc2nccc(Oc3ccc(-c4ccc(Cc5ccccc5)nn4)cc3F)c2cc1OC
[1]
  Ki: 201 nM
[3]
  Ki: 56 nM

## COc1cc2nccc(Oc3ccc(NC(=S)NC(=O)Cc4ccccc4)cc3F)c2cc1OC
A-431
  IC50: 8.7 nM

## COc1cc2c(Oc3ccc(-c4cnc(Nc5ccc(F)cc5)n(C)c4=O)cc3F)ccnc2cc1OCCCN1CCOCC1
[7]
  IC50: > 100000 nM
[8]
  IC50: > 100000 nM
[49]
  IC50: 5 nM
[2]
  Ki: 22 nM
[13]
  bioavailability: 34%
[17]
  IC50: > 100000 nM
[18]
  IC50: > 100000 nM
[19]
  IC50: > 25000 nM
[50]
  IC50: 45 nM
[1]
  Ki: 4.9 nM
[25]
  IC50: 27 nM
[27]
  clearance: 9.33 mL/min/kg
[28]
  Ki: 28 nM
[51]
  IC50: > 8300 nM
[52]
  IC50: 3400 nM
[33]
  IC50: > 1000 nM
Aurora kinase A
  IC50: > 200 nM
Mus musculus
  ED90: 30 mg/kg
[37]
  half-life: 2.4 h
[53]
  IC50: 140 nM
[38]
  IC50: 5700 nM
[3]
  Ki: 139 nM
[4]
  IC50: 82 nM
[44]
  IC50: 3600 nM
[46]
  IC50: < 4 nM
[47]
  Vd: 3.4 L/kg
[48]
  IC50: > 100000 nM
Angiopoietin-1 receptor
  IC50: 26 nM
